The term IC50 denotes the concentration at which inhibition is half-maximal.

10 compounds from ChEMBL document CHEMBL4219184, “Design, synthesis, and biological evaluation of new B-RafV600E kinase inhibitors” (Bioorg Med Chem, 2018) can be followed below.

Molecules are shown by their SMILES.

For one experiment, the system named is HCT-116. As to the kind of experiment: Antiproliferative activity against wild type BRAF expressing human HCT116 cells after 48 hrs by MTT assay. Type of experiment: functional, cell-based. The settings on record: HCT-116, 48 h. Summed up:
(§1)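 MTT assay. Cells seeded at 10^4 per well in 96-well plates and left 24 h. Compounds then added at 0.01, 0.1, 1, 10 and 100 µM for 48 h. IC50 values calculated from the viability data.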
Background: Tetrazolium assays rely on reduction of a dye to a coloured formazan, in cell work by metabolically active cells.
`O=C(Nc1ccc2[nH]ccc2c1)c1cccc(NC(=O)c2cccc(Cl)n2)c1` registered an IC50 of 35.5 µM.

`O=C(Nc1cccc(C(=O)Nc2ccc3[nH]ncc3c2)c1)c1cccc(Cl)c1` displayed an IC50 of 26.2 µM.

The compound `O=C(Nc1cccc(C(=O)Nc2ccc3[nH]ncc3c2)c1)c1ccc(Cl)cc1` displayed an IC50 of 32.5 µM.

As for `O=C(Nc1ccc2[nH]ncc2c1)c1cccc(NC(=O)c2cc(Cl)ccn2)c1`, the IC50 amounted to 19.7 µM.

`O=C(Nc1cccc(C(=O)Nc2ccc3[nH]ccc3c2)c1)c1ccc(Oc2ccccc2)cc1`: the IC50 is 35.2 µM.

`O=C(Nc1ccc2[nH]ncc2c1)c1cccc(NC(=O)c2cccc(Cl)n2)c1` displayed an IC50 of 24.9 µM.

Take `CC(C)(C)c1ccc(C(=O)Nc2cccc(C(=O)Nc3ccc4[nH]ncc4c3)c2)cc1`: the half-inhibitory concentration (IC50) stood at 26.2 µM.

`CNC(=O)c1cc(Oc2ccc(NC(=O)Nc3ccc(Cl)c(C(F)(F)F)c3)cc2)ccn1` [SORAFENIB] yielded an IC50 of 23.3 µM.

On to `Cc1cccc(C(=O)Nc2cccc(C(=O)Nc3ccc4[nH]ncc4c3)c2)n1`, for which the IC50 is 25.1 µM.

For the compound `O=C(Nc1cccc(C(=O)Nc2ccc3[nH]ncc3c2)c1)c1cccc(F)c1`, the IC50 was found to be 20.5 µM.

For a further experiment, the target named is Serine/threonine-protein kinase B-raf (Mus musculus, UniProt P28028, V600E). As to the kind of experiment: Inhibition of mouse full length GST-tagged BRAF V600E mutant using recombinant human full length N-terminal His-tagged MEK1 as substrate preincubated for 1 hr followed by substrate addition measured after 25 mins by Nu-page gel-based phosphor screen analysis.
Sequence of Serine/threonine-protein kinase B-raf (P28028 whole entry, looked up, stated change not applied): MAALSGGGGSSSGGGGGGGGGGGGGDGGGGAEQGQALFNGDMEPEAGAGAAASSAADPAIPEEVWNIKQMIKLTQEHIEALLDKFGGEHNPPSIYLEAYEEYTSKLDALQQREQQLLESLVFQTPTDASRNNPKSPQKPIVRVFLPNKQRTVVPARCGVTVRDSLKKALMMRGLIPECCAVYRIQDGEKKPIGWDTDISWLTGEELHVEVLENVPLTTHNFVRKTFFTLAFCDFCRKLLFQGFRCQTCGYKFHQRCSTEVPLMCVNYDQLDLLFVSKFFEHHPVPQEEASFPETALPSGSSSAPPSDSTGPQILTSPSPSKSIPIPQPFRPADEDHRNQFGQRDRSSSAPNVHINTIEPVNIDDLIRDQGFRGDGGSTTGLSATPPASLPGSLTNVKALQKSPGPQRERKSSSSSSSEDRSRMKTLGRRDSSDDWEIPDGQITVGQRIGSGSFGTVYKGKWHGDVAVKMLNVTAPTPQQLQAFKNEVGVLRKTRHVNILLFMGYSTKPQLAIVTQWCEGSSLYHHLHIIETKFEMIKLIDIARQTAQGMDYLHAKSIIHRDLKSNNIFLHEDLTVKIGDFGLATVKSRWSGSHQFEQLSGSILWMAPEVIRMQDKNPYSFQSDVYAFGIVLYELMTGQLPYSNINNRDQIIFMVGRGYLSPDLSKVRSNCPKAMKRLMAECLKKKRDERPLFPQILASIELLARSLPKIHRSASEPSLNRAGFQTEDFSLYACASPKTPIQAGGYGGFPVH
Conditions: not given
`O=C(Nc1ccc2[nH]ccc2c1)c1cccc(NC(=O)c2cccc(Cl)n2)c1`: the IC50 stood at 6.57 µM.

In the case of `O=C(Nc1cccc(C(=O)Nc2ccc3[nH]ncc3c2)c1)c1cccc(Cl)c1`, the IC50 came out at 4.94 µM.

With `O=C(Nc1cccc(C(=O)Nc2ccc3[nH]ncc3c2)c1)c1ccc(Cl)cc1`, the IC50 was determined as 3.04 µM.

Consider `O=C(Nc1ccc2[nH]ncc2c1)c1cccc(NC(=O)c2cc(Cl)ccn2)c1`, for which the IC50 came to 1.14 µM.

In the case of `O=C(Nc1cccc(C(=O)Nc2ccc3[nH]ccc3c2)c1)c1ccc(Oc2ccccc2)cc1`, the IC50 was found to be 5.72 µM.

`O=C(Nc1ccc2[nH]ncc2c1)c1cccc(NC(=O)c2cccc(Cl)n2)c1`: the IC50 came to 1.05 µM.

Regarding `CC(C)(C)c1ccc(C(=O)Nc2cccc(C(=O)Nc3ccc4[nH]ncc4c3)c2)cc1`, the IC50 was determined as 0.75 µM.

As to `Cc1cccc(C(=O)Nc2cccc(C(=O)Nc3ccc4[nH]ncc4c3)c2)n1`, the IC50 turned out to be 0.81 µM.

Consider `O=C(Nc1cccc(C(=O)Nc2ccc3[nH]ncc3c2)c1)c1cccc(F)c1`, for which the IC50 came out at 8.71 µM.

The next experiment deals with HT-29. Kind of experiment: Antiproliferative activity against human HT-29 cells harboring BRAF V600E mutant after 48 hrs by MTT assay. Format: functional, cell-based. The settings on record: HT-29, 48 h. Summed up: as §1
`O=C(Nc1ccc2[nH]ccc2c1)c1cccc(NC(=O)c2cccc(Cl)n2)c1` had an IC50 of 19.6 µM.

Compound `O=C(Nc1cccc(C(=O)Nc2ccc3[nH]ncc3c2)c1)c1cccc(Cl)c1` yielded an IC50 of 20.5 µM.

`O=C(Nc1cccc(C(=O)Nc2ccc3[nH]ncc3c2)c1)c1ccc(Cl)cc1` had an IC50 of 17.9 µM.

In turn, `O=C(Nc1ccc2[nH]ncc2c1)c1cccc(NC(=O)c2cc(Cl)ccn2)c1` gave an IC50 of 8.99 µM.

`O=C(Nc1cccc(C(=O)Nc2ccc3[nH]ccc3c2)c1)c1ccc(Oc2ccccc2)cc1` registered an IC50 of 21.1 µM.

Take `O=C(Nc1ccc2[nH]ncc2c1)c1cccc(NC(=O)c2cccc(Cl)n2)c1`: 12.2 µM corresponded to half-maximal inhibition (IC50).

Consider `CC(C)(C)c1ccc(C(=O)Nc2cccc(C(=O)Nc3ccc4[nH]ncc4c3)c2)cc1`, for which the IC50 was determined as 10.9 µM.

Compound `CNC(=O)c1cc(Oc2ccc(NC(=O)Nc3ccc(Cl)c(C(F)(F)F)c3)cc2)ccn1` [SORAFENIB] displayed an IC50 of 8.44 µM.

The compound `Cc1cccc(C(=O)Nc2cccc(C(=O)Nc3ccc4[nH]ncc4c3)c2)n1` returned an IC50 of 11.5 µM.

The compound `O=C(Nc1cccc(C(=O)Nc2ccc3[nH]ncc3c2)c1)c1cccc(F)c1` displayed an IC50 of 19.2 µM.

Test system in the next experiment: not listed separately
As to the kind of experiment: Antiproliferative activity against wild type BRAF expressing human WM1361 cells after 48 hrs by MTT assay. Format: functional. The settings on record: WM1361, 48 h. In outline:
as §1
`O=C(Nc1ccc2[nH]ccc2c1)c1cccc(NC(=O)c2cccc(Cl)n2)c1`: 19.2 µM corresponded to half-maximal inhibition (IC50).

The compound `O=C(Nc1cccc(C(=O)Nc2ccc3[nH]ncc3c2)c1)c1cccc(Cl)c1` registered an IC50 of 25.5 µM.

In turn, `O=C(Nc1cccc(C(=O)Nc2ccc3[nH]ncc3c2)c1)c1ccc(Cl)cc1` gave an IC50 of 30.8 µM.

Take `O=C(Nc1ccc2[nH]ncc2c1)c1cccc(NC(=O)c2cc(Cl)ccn2)c1`: the IC50 turned out to be 16.2 µM.

`O=C(Nc1cccc(C(=O)Nc2ccc3[nH]ccc3c2)c1)c1ccc(Oc2ccccc2)cc1` had an IC50 of 21.6 µM.

`O=C(Nc1ccc2[nH]ncc2c1)c1cccc(NC(=O)c2cccc(Cl)n2)c1` yielded an IC50 of 27.2 µM.

In turn, `CC(C)(C)c1ccc(C(=O)Nc2cccc(C(=O)Nc3ccc4[nH]ncc4c3)c2)cc1` yielded an IC50 of 18.4 µM.

For `CNC(=O)c1cc(Oc2ccc(NC(=O)Nc3ccc(Cl)c(C(F)(F)F)c3)cc2)ccn1` [SORAFENIB], the IC50 came to 16.4 µM.

On to `Cc1cccc(C(=O)Nc2cccc(C(=O)Nc3ccc4[nH]ncc4c3)c2)n1`, for which the IC50 came out at 21.3 µM.

Turning to `O=C(Nc1cccc(C(=O)Nc2ccc3[nH]ncc3c2)c1)c1cccc(F)c1`, the IC50 is 38.4 µM.

The test system of another experiment is A-375. As to the kind of experiment: Antiproliferative activity against human A375 cells harboring BRAF V600E mutant after 48 hrs by MTT assay. Type of experiment: functional, cell-based. The settings on record: A-375, 48 h. Summed up: as §1
In the case of `O=C(Nc1ccc2[nH]ccc2c1)c1cccc(NC(=O)c2cccc(Cl)n2)c1`, the IC50 was determined as 8.46 µM.

Compound `O=C(Nc1cccc(C(=O)Nc2ccc3[nH]ncc3c2)c1)c1cccc(Cl)c1` returned an IC50 of 9.87 µM.

As for `O=C(Nc1cccc(C(=O)Nc2ccc3[nH]ncc3c2)c1)c1ccc(Cl)cc1`, half-maximal inhibition (IC50) was put at 7.62 µM.

In turn, `O=C(Nc1ccc2[nH]ncc2c1)c1cccc(NC(=O)c2cc(Cl)ccn2)c1` displayed an IC50 of 4.56 µM.

The compound `O=C(Nc1cccc(C(=O)Nc2ccc3[nH]ccc3c2)c1)c1ccc(Oc2ccccc2)cc1` had an IC50 of 10.5 µM.

Take `O=C(Nc1ccc2[nH]ncc2c1)c1cccc(NC(=O)c2cccc(Cl)n2)c1`: it took 8.83 µM to reach half-maximal inhibition (IC50).

`CC(C)(C)c1ccc(C(=O)Nc2cccc(C(=O)Nc3ccc4[nH]ncc4c3)c2)cc1` showed an IC50 of 2.85 µM.

In turn, `CNC(=O)c1cc(Oc2ccc(NC(=O)Nc3ccc(Cl)c(C(F)(F)F)c3)cc2)ccn1` [SORAFENIB] had an IC50 of 3.36 µM.

Take `Cc1cccc(C(=O)Nc2cccc(C(=O)Nc3ccc4[nH]ncc4c3)c2)n1`: 7.46 µM corresponded to half-maximal inhibition (IC50).

`O=C(Nc1cccc(C(=O)Nc2ccc3[nH]ncc3c2)c1)c1cccc(F)c1` had an IC50 of 12.2 µM.
